Laboratory results taken from ChEMBL document CHEMBL1250489, “Schiff bases of indoline-2,3-dione (isatin) derivatives and nalidixic acid carbohydrazide, synthesis, antitubercular activity and pharmacophoric model building” (2010).
In brackets after ≈: the same amount, converted by molar mass. Activity calls are given as the source filed them. The rule behind the calls is not given here.

What was measured:
[1] = system: Mycobacterium intracellulare; assay: Antitubercular activity against Mycobacterium intracellular ATCC 35743 after 48 hrs by agar dilution method; assay type: functional; settings: ATCC 35743, 48 h
Method in brief: (§1)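 Agar dilution MIC method. Compounds were dissolved in DMSO at 1 mg/ml and mixed into molten agar at 200 µg/ml. Active compounds were further diluted through 100, 50, 25, 12.5 and 6.25 down to 0.625 µg/ml. Plates had 3–4 mm agar depth. Inocula were overnight Mueller–Hinton broth cultures diluted 1:100 and radially streaked, then incubated 35 °C for 48 h. Isoniazid was the reference; drug-free and DMSO controls were included.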

Mycobacterium xenopi [2] = assay: Antitubercular activity against Mycobacterium xenopi ATCC 14470 after 48 hrs by agar dilution method; assay type: functional; settings: ATCC 14470, 48 h; method in brief: as §1
Mycobacteroides chelonae [3] = assay: Antitubercular activity against Mycobacterium chelonae ATCC 35751 after 48 hrs by agar dilution method; assay type: functional; settings: ATCC 35751, 48 h; method in brief: as §1
[4] = system: Mycolicibacterium smegmatis; assay: Antitubercular activity against Mycobacterium smegmatis ATCC 35797 after 48 hrs by agar dilution method; assay type: functional; settings: ATCC 35797, 48 h
Method in brief: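 MIC by agar dilution, NCCLS-like protocol. A 1 mg/ml DMSO stock is diluted in 10% molten agar to 200 µg/ml, then 100, 50, 25, 12.5, 6.25 down to 0.625 µg/ml. Plates are 3–4 mm deep. Overnight Mueller–Hinton cultures are diluted 1:100 and streaked radially. Incubation is 35 °C for 48 h. The control is DMSO in medium.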

[5] = system: Mycobacterium intracellulare; assay: Antitubercular activity against Mycobacterium intracellular ATCC 35743 at 200 ug/ml after 48 hrs by agar dilution method; assay type: functional, organism-based
Method in brief: (§2)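 Agar dilution screen. Compounds are dissolved in DMSO at 1 mg/ml stock and mixed into 10% molten agar to 200 µg/ml. Plates are poured 3–4 mm deep. Overnight Mueller–Hinton broth cultures are diluted 1:100 and streaked radially. Plates are incubated at 35 °C for 48 h. Controls are strain with DMSO and medium only.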

Mycobacterium xenopi [6] = assay: Antitubercular activity against Mycobacterium xenopi ATCC 14470 at 200 ug/ml after 48 hrs by agar dilution method; assay type: functional, organism-based; method in brief: as §2
Mycobacteroides chelonae [7] = assay: Antitubercular activity against Mycobacterium chelonae ATCC 35751 at 200 ug/ml after 48 hrs by agar dilution method; assay type: functional, organism-based; method in brief: as §2
[8] = system: Mycolicibacterium smegmatis; assay: Antitubercular activity against Mycobacterium smegmatis ATCC 35797 at 200 ug/ml after 48 hrs by agar dilution method; assay type: functional, organism-based; method in brief: as §1
[9] = system: Mycobacterium intracellulare; assay: Ratio of compound MIC to isoniazid MIC for Mycobacterium intracellular ATCC 35743; assay type: functional
Mycobacterium xenopi [10] = assay: Ratio of compound MIC to isoniazid MIC for Mycobacterium xenopi ATCC 14470; assay type: functional
Mycobacteroides chelonae [11] = assay: Ratio of compound MIC to isoniazid MIC for Mycobacterium chelonae ATCC 35751; assay type: functional
[12] = system: Mycolicibacterium smegmatis; assay: Ratio of compound MIC to isoniazid MIC for Mycobacterium smegmatis ATCC 35797; assay type: functional

Compound	MIC [1] [µg/mL]	MIC (Mycobacterium xenopi [2]) [µg/mL]	MIC [4] [µg/mL]	MIC [8]	further results
CCn1cc(C(=O)N/N=C2\C(=O)N(Cc3ccccc3)c3ccc(Br)cc32)c(=O)c2ccc(C)nc21	50 (≈ 91.8 µM)	50 (≈ 91.8 µM)	50 (≈ 91.8 µM)		MIC (Mycobacteroides chelonae [3]): 50 µg/mL (≈ 91.8 µM)
CCn1cc(C(=O)N/N=C2\C(=O)Nc3ccccc32)c(=O)c2ccc(C)nc21			100 (≈ 266 µM)		MIC [5]: inactive; MIC (Mycobacterium xenopi [6]): inactive; MIC (Mycobacteroides chelonae [7]): inactive
NNC(=O)c1ccncc1 [ISONIAZID]	12.5 (≈ 91.1 µM)	12.5 (≈ 91.1 µM)	12.5 (≈ 91.1 µM)		MIC (Mycobacteroides chelonae [3]): 12.5 µg/mL (≈ 91.1 µM)
CCN1C(=O)/C(=N\NC(=O)c2cn(CC)c3nc(C)ccc3c2=O)c2ccccc21	200 (≈ 496 µM)	200 (≈ 496 µM)	200 (≈ 496 µM)		MIC (Mycobacteroides chelonae [3]): 200 µg/mL (≈ 496 µM)
CCn1cc(C(=O)N/N=C2\C(=O)Nc3ccc(Br)cc32)c(=O)c2ccc(C)nc21			200 (≈ 440 µM)		MIC [5]: inactive; MIC (Mycobacterium xenopi [6]): inactive; MIC (Mycobacteroides chelonae [7]): inactive
CCn1cc(C(=O)N/N=C2\C(=O)N(CN3CCN(C)CC3)c3ccccc32)c(=O)c2ccc(C)nc21				inactive	
CCCN1C(=O)/C(=N\NC(=O)c2cn(CC)c3nc(C)ccc3c2=O)c2cc(Br)ccc21				inactive	
CCCN1C(=O)/C(=N\NC(=O)c2cn(CC)c3nc(C)ccc3c2=O)c2ccccc21				inactive	
CCN(CC)CN1C(=O)/C(=N\NC(=O)c2cn(CC)c3nc(C)ccc3c2=O)c2cc(Br)ccc21				inactive	
CCn1cc(C(=O)N/N=C2\C(=O)N(C)c3ccccc32)c(=O)c2ccc(C)nc21	200 (≈ 514 µM)		200 (≈ 514 µM)		MIC (Mycobacterium xenopi [6]): inactive; MIC (Mycobacteroides chelonae [7]): inactive
C=CCN1C(=O)/C(=N\NC(=O)c2cn(CC)c3nc(C)ccc3c2=O)c2cc(Br)ccc21				inactive	
CCn1cc(C(=O)N/N=C2\C(=O)N(Cc3ccccc3)c3ccccc32)c(=O)c2ccc(C)nc21	0.625 (≈ 1.34 µM)	0.625 (≈ 1.34 µM)	0.625 (≈ 1.34 µM)		MIC (Mycobacteroides chelonae [3]): 0.625 µg/mL (≈ 1.34 µM); Ratio [9]: 20; Ratio (Mycobacterium xenopi [10]): 20; Ratio (Mycobacteroides chelonae [11]): 20; Ratio [12]: 20
CCN(CC)CN1C(=O)/C(=N\NC(=O)c2cn(CC)c3nc(C)ccc3c2=O)c2ccccc21				inactive	
CCn1cc(C(=O)N/N=C2\C(=O)N(C)c3ccc(Br)cc32)c(=O)c2ccc(C)nc21				inactive	
CCN1C(=O)/C(=N\NC(=O)c2cn(CC)c3nc(C)ccc3c2=O)c2cc(Br)ccc21	100 (≈ 207 µM)	100 (≈ 207 µM)	100 (≈ 207 µM)		MIC (Mycobacteroides chelonae [7]): inactive
C=CCN1C(=O)/C(=N\NC(=O)c2cn(CC)c3nc(C)ccc3c2=O)c2ccccc21				inactive	
